Source: PubChem
Apaf1 activ – activators of human Apaf-1 apoptosome | Apaf-1 apoptosome caspase-3 activation, DEVD-Rh110 fluorescence; stronger effect = lower value | activity change, negative = activation, % at 20 µM | 330,000 tested, 0.31% active | AID 489031;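 active = activity change at or below -40% at 20 µM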
Target sequence (O14727 whole entry, looked up): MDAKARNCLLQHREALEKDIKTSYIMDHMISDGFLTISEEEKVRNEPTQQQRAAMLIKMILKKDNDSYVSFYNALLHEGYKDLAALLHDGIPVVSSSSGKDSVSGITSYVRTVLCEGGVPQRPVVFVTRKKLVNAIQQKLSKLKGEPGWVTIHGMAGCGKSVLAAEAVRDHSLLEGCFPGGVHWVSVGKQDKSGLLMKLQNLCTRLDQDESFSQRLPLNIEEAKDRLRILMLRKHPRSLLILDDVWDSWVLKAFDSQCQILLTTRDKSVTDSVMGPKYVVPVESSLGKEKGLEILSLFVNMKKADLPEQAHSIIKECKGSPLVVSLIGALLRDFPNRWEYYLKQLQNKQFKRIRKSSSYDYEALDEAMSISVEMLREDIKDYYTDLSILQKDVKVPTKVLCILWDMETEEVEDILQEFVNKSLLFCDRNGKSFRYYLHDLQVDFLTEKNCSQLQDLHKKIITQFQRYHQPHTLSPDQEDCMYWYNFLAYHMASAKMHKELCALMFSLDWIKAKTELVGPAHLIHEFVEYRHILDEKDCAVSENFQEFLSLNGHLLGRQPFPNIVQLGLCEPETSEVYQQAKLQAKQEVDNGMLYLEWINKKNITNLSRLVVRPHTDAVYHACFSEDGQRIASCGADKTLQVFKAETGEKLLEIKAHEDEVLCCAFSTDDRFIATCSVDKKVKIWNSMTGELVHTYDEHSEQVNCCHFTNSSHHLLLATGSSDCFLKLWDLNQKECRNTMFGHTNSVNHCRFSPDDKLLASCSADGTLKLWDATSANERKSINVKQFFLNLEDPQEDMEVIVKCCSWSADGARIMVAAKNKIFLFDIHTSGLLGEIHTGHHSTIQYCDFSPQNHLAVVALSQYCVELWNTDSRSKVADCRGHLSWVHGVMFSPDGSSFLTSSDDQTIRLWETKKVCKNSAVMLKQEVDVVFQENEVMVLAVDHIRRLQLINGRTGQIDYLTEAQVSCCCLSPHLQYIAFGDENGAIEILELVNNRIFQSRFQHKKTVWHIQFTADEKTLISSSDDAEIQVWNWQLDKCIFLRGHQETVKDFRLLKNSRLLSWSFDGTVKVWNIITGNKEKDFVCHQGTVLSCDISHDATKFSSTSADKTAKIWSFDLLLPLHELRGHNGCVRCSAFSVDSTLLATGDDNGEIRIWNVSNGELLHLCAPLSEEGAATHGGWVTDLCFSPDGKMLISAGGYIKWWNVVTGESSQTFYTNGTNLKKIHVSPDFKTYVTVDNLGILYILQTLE
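Assay system – biochemical Apaf-1 apoptosome reconstitution · Medium – 20 mM HEPES buffer, pH 7.5, containing CHAPS and BSA · Incubation – 30 min preincubation, 50 min reaction, room temperature · Measured by – Caspase-3-released Rh110 fluorescence, 540 nm emission, 480 nm excitation · Read-out – Caspase-3 cleavage activity downstream of Apaf-1 activation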
Rh110 act interf – interferes with Rh110 fluorescence, flagging false Apaf-1 activators; shares compounds with Apaf1 activ; Rh110 fluorescence interference, quenched caspase reaction, Ex480/Em540; fluorescence interference (activity change), % at 20 µM, hits read low; 980 tested, under 10 active; AID 504616;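 active = mean activity change at or below -40% when tested at 20 µM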
Apaf-1 act conf2 – Apaf-1 (human) activation, single-dose confirmed | shares compounds with Apaf1 activ | reconstituted apoptosome caspase-3 activity, DEVD-Rh110 fluorescence; stronger effect = lower value | activity change, negative = activation, % at 20 µM | 980 tested, 5% active | AID 504617;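 active = mean activity change at or below -40%, meaning activation of 40% or more, at 20 µM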
Fluor interf act – counter-screen for Apaf-1 activators: fluorescence interference, dose response. AID 588592. fluorescence interference counterscreen, Apaf-1 activator assay. 55 tested, under 10 active. EC50, µM. shares compounds with Apaf1 activ; call rule not given here
An asterisk follows results filed as active; . = not tested or not shown. The list is a sample of the results.

SMILES	Apaf1 activ	Rh110 act interf	Apaf-1 act conf2	others
CC(C)(C)N1C(=O)Cc2c1nc(N)c1c(N)nc(N3CCCCC3CO)c(C#N)c21 (stereo not drawn)	99	.	.
CCOC(=O)c1cc(-c2ccc(/C=C3/C(=O)N(c4ccc(C(=O)O)cc4)N=C3C)o2)ccc1Cl	50	.	.
CCc1nc2ccc(C(=O)N3CCN(c4ccccc4)CC3)cc2nc1CC	-505*	4	12
c1ccc2c(C[C@@H]3CNCCN3CCC34CC5CC(CC(C5)C3)C4)cccc2c1	66	.	.
Cc1c(Cl)cnc(NC(=O)COC(=O)c2ccc([N+](=O)[O-])s2)c1Cl	40	.	.
Cc1cccc(NC(=O)c2sc3nc4c(c(-c5cccs5)c3c2N)CN(C)CC4)c1	50	.	.
CC(C)COCC(CN(Cc1ccccc1)c1ccccc1)N1CCCC1 (stereo not drawn)	49	.	.
CCC[C@@H](CN1CCC[C@H]1CN1C(N)=NC[C@H]1CC(C)C)N1C[C@@H](Cc2ccccc2)N(CCc2ccc(Cl)c(Cl)c2)C1=N	68	.	.
C/C(=N\NC(=O)CNc1cccc2ccccc12)c1ccccc1	83	.	.
CCOc1ccc(NC(=O)CN(C)C(=O)c2ccccc2OCc2c(C)noc2C)cc1OCC	57	.	.
Cc1ccc(O)c([C@H](CCN(C(C)C)C(C)C)c2ccccc2)c1	1	.	.
CN1C(C(=O)NCC2CC2)CC2Cn3c(nc4cc5ccccc5cc43)C21 (stereo not drawn)	41	.	.
CC(=O)c1ccc(N2CCN(C(=O)CCN3C(=S)NC(C)(C)CC3C)CC2)cc1 (stereo not drawn)	-139*	7	16
CC1=NN(c2ccc(C)cc2C)C(=O)C1C(c1ccccc1O)C1C(=O)N(c2ccc(C)cc2C)N=C1C (stereo not drawn)	97	.	.
Cc1cccc(S(=O)(=O)C(C#N)c2nc3ccccc3nc2N2CCCC2)c1 (stereo not drawn)	55	.	.
c1ccc2c(-c3ccc(OCCN4CCCCC4)cc3)c(-c3ccsc3)sc2c1	59	.	.
Cc1cc(C)c2c(=O)c(/C=C3\NC(=S)NC3=O)coc2c1	-99*	10	-63*	Fluor interf act=>100
O=C1NCN(c2ccccc2)C12CCN(CCCC(c1ccc(F)cc1)c1ccc(F)cc1)CC2	55	.	.
COc1ccc(C(=O)O)cc1NC(=S)NC(=O)CSc1ccc(Cl)cc1	-152*	-11	15
COc1cccc(/C=N/NC(=O)NC23CC4CC(CC(C4)C2)C3)c1O	40	.	.
O=C1C(=O)N(c2nccs2)C(c2ccccc2F)/C1=C(\O)c1ccc2c(c1)OCCO2 (stereo not drawn)	-40*	13	20
Cc1ccc(NC2=CC(=O)C(=O)c3ccccc32)cc1	87	.	.
COc1ccc(CNC(=O)CNS(=O)(=O)c2ccc(Cl)cc2)cc1	-177*	7	14
COc1ccc(NC(=O)Nc2ccc(O)c3ccccc23)cc1	52	.	.
Cc1cccc(CN2C(=O)/C(=C\c3ccc(C(=O)NCCCN4CCN(C)CC4)cc3)Oc3ccccc32)c1	53	.	.
SMILES	Apaf1 activ	Rh110 act interf	Apaf-1 act conf2	others
CN(C)c1cc(Cl)c2nonc2c1N	94	.	.
CC(=O)Oc1ccc2c(c1)Oc1cc(OC(C)=O)ccc1C21OC(=O)c2ccccc21	-259*	-154*	-73*
CC1(C)CNc2cc(N)ccc2S1	50	.	.
Cc1ccc(C(=O)NC2CCN(C(=O)Nc3ccccc3)CC2)cc1	-50*	5	6
CCCc1ccc2oc(C(=O)NCCc3nc(C(=O)OCC)cs3)c(C)c2c1	41	.	.
Cc1cc(C)nc(-n2nc(C)cc2NC(=O)CN2CCc3ccccc3C2)n1	54	.	.
O=C1C=C(N2CCOCC2)c2ccccc2C1=O	98	.	.
NC1=NC[C@H](Cc2ccc(O)cc2)N1CCC12CC3CC(CC(C3)C1)C2	49	.	.
COc1cc(C#Cc2c(-c3cncn3C)n(C)c3ccc(-c4cnc(OC)nc4)cc23)cc(OC)c1	42	.	.
COc1ccc(NC(=O)CCl)cn1	67	.	.
Cc1ccc2c(c1)c(=O)c1c3n2CCN(C(=O)CCl)C3CC1 (stereo not drawn)	64	.	.
CCN(CC(=O)Nc1ccc(NC(C)=O)cc1)C(=O)c1ccccc1Sc1ccccc1C#N	56	.	.
CC1=NN(c2ccc(C(F)(F)F)cn2)C(=O)C1	62	.	.
CC(C)C(NS(=O)(=O)c1ccc2c(c1)oc(=O)n2C)C(=O)N1CCN(C2CCCCC2)CC1 (stereo not drawn)	-54*	1	9
O=C(CSc1nc(=O)n2ccccc2n1)NCc1ccccc1Cl	48	.	.
O=C(Nc1nc2ccsc2c(=O)s1)c1ccco1	-136*	0	-56*	Fluor interf act=>100
CN1CCc2nc(SCC(=O)Nc3cccc(F)c3)c(C#N)c(-c3cccs3)c2C1	67	.	.
C=C(C)C(=O)Nc1cccc(C2=NOC3(C2)C[C@H](C(N)=O)N(C(=O)/C=C/C)C3)c1 (stereo partly drawn)	-280*	9	-126*	Fluor interf act=>100
O=C(O)CC(NC(=O)c1sc2ccccc2c1Cl)c1ccc(OC2CCCC2)cc1 (stereo not drawn)	44	.	.
CCC[C@@H](CN1CCC[C@H]1CN1C(N)=NC[C@H]1CC(C)C)N1C[C@@H]([C@H](C)CC)N(CCc2ccc(Cl)c(Cl)c2)C1=N	64	.	.
COc1cc2[nH]c(=O)n(Cc3ccc(C(=O)NC4CCCC4)cc3)c(=O)c2cc1OC	-53*	7	3
CCC(CO)Oc1cc(NCc2ccncc2)c2ncn(C(C)C)c2c1 (stereo not drawn)	41	.	.
COc1ccccc1NC(=O)Nc1ccc(C(=O)N2CCCCC2)cc1	-80*	-1	13
O=c1ccc2cc3c([nH]c4ccc(Br)cc43)oc-2c1O	85	.	.
CC(=O)[C@H]1[C@H](c2cccc(Cl)c2)C(C#N)(C#N)[C@@H]2c3ccccc3C=CN21	56	.	.
SMILES	Apaf1 activ	Rh110 act interf	Apaf-1 act conf2	others
COc1ccc(NC(=O)CN2CCC(C)CC2)cc1	-52*	-1	3
CCN(CC)C(=O)[C@H]1CC(CC(=O)NCCCN(C)C)C(=O)N2CCc3c([nH]c4ccccc34)[C@]12C (stereo partly drawn)	44	.	.
COCCN(C(=O)COC(=O)/C=C/c1ccc(C(F)(F)F)cc1)c1c(N)n(Cc2ccccc2)c(=O)[nH]c1=O	44	.	.
CN(C)Cc1c(C(=O)N/N=C/c2cccc(OCc3c(F)cccc3Cl)c2)nnn1-c1nonc1N	-96*	-4	11
CC(=O)N(C)C1=C(O)c2ccccc2C(=O)C1=O	40	.	.
Nc1cc(S(=O)(=O)O)cc([N+](=O)[O-])c1O	-110*	-5	4
C=CCNc1nc(Cl)nc(Nc2ccc(OCC)cc2)n1	-51*	-2	11
O=[N+]([O-])c1ccc(/C=C/c2ccc3cccc([N+](=O)[O-])c3n2)cc1	-107*	-8	11
